ChEMBL document CHEMBL3779833, “Hydroxyurea derivatives of irofulven with improved antitumor efficacy” (Bioorg Med Chem Lett, 2016)
Active and inactive are the calls of the source. The rule behind the calls is not given here.

Legend:
A549 = experiment: Cytotoxicity against human A549 cells after 48 hrs by sulforhodamine B assay; format: functional, cell-based; settings: A549, 48 h, read-out: pIC50 (converted)
EKVX = experiment: Cytotoxicity against human EKVX cells after 48 hrs by sulforhodamine B assay; format: functional, cell-based
[1] = Cytotoxicity against human HOP62 cells after 48 hrs by sulforhodamine B assay; format: functional, cell-based; settings: HOP-62, 48 h
[2] = Cytotoxicity against human HOP92 cells after 48 hrs by sulforhodamine B assay; format: functional, cell-based; settings: HOP-92, 48 h
NCI-H226 = experiment: Cytotoxicity against human NCI-H226 cells after 48 hrs by sulforhodamine B assay; format: functional, cell-based; settings: NCI-H226, 48 h
NCI-H23 = experiment: Cytotoxicity against human NCI-H23 cells after 48 hrs by sulforhodamine B assay; format: functional, cell-based; settings: NCI-H23, 48 h
NCI-H322M = experiment: Cytotoxicity against human NCI-H322M cells after 48 hrs by sulforhodamine B assay; format: functional, cell-based
NCI-H460 = experiment: Cytotoxicity against human NCI-H460 cells after 48 hrs by sulforhodamine B assay; format: functional, cell-based; settings: NCI-H460, 48 h, read-out: pIC50 (converted)
NCI-H522 = experiment: Cytotoxicity against human NCI-H522 cells after 48 hrs by sulforhodamine B assay; format: functional, cell-based; settings: NCI-H522, 48 h
[3] = Cytotoxicity against human COLO205 cells after 48 hrs by sulforhodamine B assay; format: functional, cell-based; settings: COLO 205, 48 h
[4] = Cytotoxicity against human HCC2998 cells after 48 hrs by sulforhodamine B assay; format: functional, cell-based; settings: HCC 2998, 48 h
[5] = Cytotoxicity against human HCT116 cells after 48 hrs by sulforhodamine B assay; format: functional, cell-based; settings: HCT-116, 48 h
[6] = Cytotoxicity against human HCT15 cells after 48 hrs by sulforhodamine B assay; format: functional, cell-based; settings: HCT-15, 48 h
HT-29 = experiment: Cytotoxicity against human HT-29 cells after 48 hrs by sulforhodamine B assay; format: functional, cell-based; settings: HT-29, 48 h
KM12 = experiment: Cytotoxicity against human KM12 cells after 48 hrs by sulforhodamine B assay; format: functional, cell-based; settings: KM12, 48 h
[7] = Cytotoxicity against human SW620 cells after 48 hrs by sulforhodamine B assay; format: functional, cell-based; settings: SW-620, 48 h
[8] = Cytotoxicity against human SF268 cells after 48 hrs by sulforhodamine B assay; format: functional, cell-based; settings: SF-268, 48 h
[9] = Cytotoxicity against human SF295 cells after 48 hrs by sulforhodamine B assay; format: functional, cell-based; settings: SF-295, 48 h
[10] = Cytotoxicity against human SF539 cells after 48 hrs by sulforhodamine B assay; format: functional, cell-based; settings: SF-539, 48 h
[11] = Cytotoxicity against human SNB19 cells after 48 hrs by sulforhodamine B assay; format: functional, cell-based; settings: SNB-19, 48 h
[12] = Cytotoxicity against human SNB75 cells after 48 hrs by sulforhodamine B assay; format: functional, cell-based; settings: SNB-75, 48 h
U-251 = experiment: Cytotoxicity against human U251 cells after 48 hrs by sulforhodamine B assay; format: functional, cell-based; settings: U-251, 48 h
[13] = Cytotoxicity against human LOXIMVI cells after 48 hrs by sulforhodamine B assay; format: functional, cell-based; settings: LOX IMVI
Malme-3M = experiment: Cytotoxicity against human MALME-3M cells after 48 hrs by sulforhodamine B assay; format: functional, cell-based
M14 = experiment: Cytotoxicity against human M14 cells after 48 hrs by sulforhodamine B assay; format: functional, cell-based; settings: M14, 48 h
MDA-MB-435 = experiment: Cytotoxicity against human MDA-MB-435 cells after 48 hrs by sulforhodamine B assay; format: functional, cell-based; settings: MDA-MB-435, 48 h
SK-MEL-2 = experiment: Cytotoxicity against human SK-MEL-2 cells after 48 hrs by sulforhodamine B assay; format: functional, cell-based; settings: SK-MEL-2, 48 h
SK-MEL-28 = experiment: Cytotoxicity against human SK-MEL-28 cells after 48 hrs by sulforhodamine B assay; format: functional, cell-based; settings: SK-MEL-28, 48 h
SK-MEL-5 = experiment: Cytotoxicity against human SK-MEL-5 cells after 48 hrs by sulforhodamine B assay; format: functional, cell-based; settings: SK-MEL-5, 48 h
[14] = Cytotoxicity against human UACC257 cells after 48 hrs by sulforhodamine B assay; format: functional, cell-based; settings: UACC-257, 48 h
[15] = Cytotoxicity against human IGROV1 cells after 48 hrs by sulforhodamine B assay; format: functional, cell-based; settings: IGROV-1, 48 h
[16] = Cytotoxicity against human OVCAR3 cells after 48 hrs by sulforhodamine B assay; format: functional, cell-based; settings: OVCAR-3, 48 h
[17] = Cytotoxicity against human OVCAR4 cells after 48 hrs by sulforhodamine B assay; format: functional, cell-based; settings: OVCAR-4, 48 h
[18] = Cytotoxicity against human OVCAR5 cells after 48 hrs by sulforhodamine B assay; format: functional, cell-based; settings: OVCAR-5, 48 h
[19] = Cytotoxicity against human OVCAR8 cells after 48 hrs by sulforhodamine B assay; format: functional, cell-based; settings: OVCAR-8, 48 h
[20] = Cytotoxicity against human NCI-ADR-RES cells after 48 hrs by sulforhodamine B assay; format: functional, cell-based
[21] = Cytotoxicity against human SKOV3 cells after 48 hrs by sulforhodamine B assay; format: functional, cell-based; settings: SK-OV-3, 48 h
786-0 = experiment: Cytotoxicity against human 786-0 cells after 48 hrs by sulforhodamine B assay; format: functional, cell-based; settings: 786-0, 48 h
A498 = experiment: Cytotoxicity against human A498 cells after 48 hrs by sulforhodamine B assay; format: functional, cell-based; settings: A498, 48 h
ACHN = experiment: Cytotoxicity against human ACHN cells after 48 hrs by sulforhodamine B assay; format: functional, cell-based
[22] = Cytotoxicity against human Caki1 cells after 48 hrs by sulforhodamine B assay; format: functional, cell-based; settings: CAKI-1, 48 h
[23] = Cytotoxicity against human RXF393 cells after 48 hrs by sulforhodamine B assay; format: functional, cell-based; settings: RXF 393, 48 h
SN12C = experiment: Cytotoxicity against human SN12C cells after 48 hrs by sulforhodamine B assay; format: functional, cell-based
[24] = Cytotoxicity against human TK10 cells after 48 hrs by sulforhodamine B assay; format: functional, cell-based; settings: TK-10, 48 h
[25] = Cytotoxicity against human UO31 cells after 48 hrs by sulforhodamine B assay; format: functional, cell-based; settings: UO-31, 48 h
[26] = Cytotoxicity against human PC3 cells after 48 hrs by sulforhodamine B assay; format: functional, cell-based; settings: PC-3, 48 h
[27] = Cytotoxicity against human DU145 cells after 48 hrs by sulforhodamine B assay; format: functional, cell-based; settings: DU-145, 48 h, read-out: pIC50 (converted)
MCF7 = experiment: Cytotoxicity against human MCF7 cells after 48 hrs by sulforhodamine B assay; format: functional, cell-based; settings: MCF7, 48 h
MDA-MB-231 = experiment: Cytotoxicity against human MDA-MB-231 cells after 48 hrs by sulforhodamine B assay; format: functional, cell-based; settings: MDA-MB-231, 48 h
[28] = Cytotoxicity against human Hs 578T cells after 48 hrs by sulforhodamine B assay; format: functional, cell-based
[29] = Cytotoxicity against human BT549 cells after 48 hrs by sulforhodamine B assay; format: functional, cell-based; settings: BT-549, 48 h
T47D = experiment: Cytotoxicity against human T47D cells after 48 hrs by sulforhodamine B assay; format: functional, cell-based
[30] = Cytotoxicity against human MV522 cells after 48 hrs by trypan blue exclusion assay; format: functional, cell-based; settings: MV522, 48 h
Outline: (§1)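 Cells exposed to drug for 48 h; growth measured by trypan blue exclusion. IC50 is the concentration giving 50% growth inhibition; values reported in nM.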

[31] = Cytotoxicity against human CHRF-288-11 cells after 48 hrs by trypan blue exclusion assay; format: cell-based; outline: as §1
[32] = Selectivity index, ratio of IC50 for human CHRF-288-11 cells to IC50 for human MV522 cells; format: functional
Outline: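 Ratio of the IC50 in megakaryocytic CHRF 288-11 (non-target) cells to the IC50 in MV522 adenocarcinoma (target) cells.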

MV522 = experiment: Antitumor activity against human MV522 cells xenografted in Balb/c nu/nu mouse assessed as inhibition of tumor growth at 10 mg/kg, ip administered thrice a week for 3 weeks; format: functional, organism-based
Outline: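 MV522 tumour xenografts in Balb/c nu/nu mice; drugs given intraperitoneally 3 times a week for 3 consecutive weeks at 10 mg/kg, the dose compared across agents; N = 8 per group.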

CC1=C(CO)C2=C(C)C3(CC3)[C@@](C)(O)C(=O)C2=C1 [IROFULVEN]
IC50 (A549): < 126 nM | IC50 (EKVX): 200 nM | IC50 [1]: 158 nM | IC50 [2]: 316 nM | IC50 (NCI-H226): 200 nM | IC50 (NCI-H23): 79.4 nM | IC50 (NCI-H322M): 251 nM | IC50 (NCI-H460): < 50.1 nM | IC50 (NCI-H522): 158 nM | IC50 [3]: 158 nM | IC50 [4]: 158 nM | IC50 [5]: 200 nM | IC50 [6]: 316 nM | IC50 (HT-29): 251 nM | IC50 (KM12): 631 nM | IC50 [7]: 0.631 µM | IC50 [8]: 251 nM | IC50 [9]: 316 nM | IC50 [10]: 158 nM | IC50 [11]: 316 nM | IC50 [12]: 200 nM | IC50 (U-251): 316 nM | IC50 [13]: 631 nM | IC50 (Malme-3M): 200 nM | IC50 (M14): 251 nM | IC50 (MDA-MB-435): 1580 nM | IC50 (SK-MEL-2): 200 nM | IC50 (SK-MEL-28): 631 nM | IC50 (SK-MEL-5): 158 nM | IC50 [14]: 251 nM | IC50 [15]: 158 nM | IC50 [16]: 251 nM | IC50 [17]: 251 nM | IC50 [18]: 158 nM | IC50 [19]: 200 nM | IC50 [20]: 251 nM | IC50 [21]: 251 nM | IC50 (786-0): 200 nM | IC50 (A498): 200 nM | IC50 (ACHN): 251 nM | IC50 [22]: 251 nM | IC50 [23]: 50.1 nM | IC50 (SN12C): 398 nM | IC50 [24]: 251 nM | IC50 [25]: 200 nM | IC50 [26]: 251 nM | IC50 [27]: < 100 nM | IC50 (MCF7): 251 nM | IC50 (MDA-MB-231): 316 nM | IC50 [28]: 316 nM | IC50 [29]: 316 nM | IC50 (T47D): 200 nM | IC50 [30]: 70 nM | IC50 [31]: 0.29 µM | Ratio IC50 [32]: 4.1 | TGI (MV522): Active

CC1=C(CN(O)C(N)=O)C2=C(C)C3(CC3)[C@@](C)(O)C(=O)C2=C1 [LP-184]
IC50 (A549): < 10 nM | IC50 (EKVX): 316 nM | IC50 [1]: 25.1 nM | IC50 [2]: 39.8 nM | IC50 (NCI-H226): 200 nM | IC50 (NCI-H23): 15.8 nM | IC50 (NCI-H322M): 100 nM | IC50 (NCI-H460): < 10 nM | IC50 (NCI-H522): 1000 nM | IC50 [3]: 25.1 nM | IC50 [4]: 12.6 nM | IC50 [5]: 158 nM | IC50 [6]: 126 nM | IC50 (HT-29): 126 nM | IC50 (KM12): 398 nM | IC50 [7]: 15.8 µM | IC50 [8]: 20 nM | IC50 [9]: 50.1 nM | IC50 [10]: 20 nM | IC50 [11]: 126 nM | IC50 [12]: 31.6 nM | IC50 (U-251): 126 nM | IC50 [13]: 316 nM | IC50 (Malme-3M): 126 nM | IC50 (M14): 200 nM | IC50 (MDA-MB-435): 398 nM | IC50 (SK-MEL-2): 398 nM | IC50 (SK-MEL-28): 126 nM | IC50 (SK-MEL-5): 63.1 nM | IC50 [14]: 251 nM | IC50 [15]: 25.1 nM | IC50 [16]: 50.1 nM | IC50 [17]: 100 nM | IC50 [18]: 25.1 nM | IC50 [19]: 316 nM | IC50 [20]: 158 nM | IC50 [21]: 316 nM | IC50 (786-0): 126 nM | IC50 (A498): 31.6 nM | IC50 (ACHN): 31.6 nM | IC50 [22]: 50.1 nM | IC50 [23]: 15.8 nM | IC50 (SN12C): 316 nM | IC50 [24]: 31.6 nM | IC50 [25]: 25.1 nM | IC50 [26]: 398 nM | IC50 [27]: < 10 nM | IC50 (MCF7): 1260 nM | IC50 (MDA-MB-231): 251 nM | IC50 [28]: 501 nM | IC50 [29]: 158 nM | IC50 (T47D): 63.1 nM | IC50 [30]: 210 nM | IC50 [31]: 8.8 µM | Ratio IC50 [32]: 41.9 | TGI (MV522): Active
